From ChEMBL document CHEMBL2321856, “Optimizing small molecule inhibitors of calcium-dependent protein kinase 1 to prevent infection by Toxoplasma gondii” (J Med Chem, 2013) come the findings set out here.

The source made the active and inactive calls. The calls are words filed in the database; no cut-off is given here.

Data set [1] relates to Toxoplasma gondii. The data set can be described thus: Antiparasitic activity against Toxoplasma gondii harboring wild type CDPK1 infected in HFF cells incubated for 20 mins prior to infection followed by compound washout at 1 hr measured after 72 hrs by crystal violet staining method. It counts as functional, organism-based. In a few lines: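 CDPK1-cKO parasites complemented with wild-type CDPK1, grown 72 h with 1 μg/ml ATc and kept in ATc throughout. Parasites pre-incubated 20 min at 37°C in DMEM/10% FBS with compound or 1% DMSO vehicle. 10⁵ per well added to confluent HFF, spun 300g for 2 min, infected 1 h at 37°C, then rinsed 5× with warm PBS. Grown 72 h with ATc; lysis read by crystal violet A570, as % of DMSO control.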

The subject of data set [2] is Toxoplasma gondii. The data set can be described thus: Antiparasitic activity against trachyzoites of Toxoplasma gondii type 2 expressing Pru-LUC infected in Balb/c mouse assessed as host survival at 5 mg/kg, ip administered for 10 days measured on day 30. Particulars: type II.
Data set [3] deals with Toxoplasma gondii. The data set can be described thus: Antiparasitic activity against Toxoplasma gondii type 2 expressing Pru-LUC infected in Balb/c mouse assessed reduction in number of tissue cysts in brain at 5 mg/kg, […] for 10 days measured after 30 days by fluorescently labeled lectin staining based microscopic analysis relative to control. It counts as functional, organism-based. More on the design: dose 5 mg/kg. The settings on record: type II.

Data set [4] deals with Toxoplasma gondii. The data set is described as follows: Antiparasitic activity against wild type tachyzoites of Toxoplasma gondii RH type 1 infected in HFF cells incubated for 20 mins prior to inoculation followed by compound washout at 4 hrs measured after 72 hrs by beta-galactoside reporter assay. In kind it is functional, organism-based. The settings on record: RH type 1, HFF. Summed up:
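Type I RH 2F clone (β-gal) in confluent HFF, DMEM with 10% FBS. Compounds diluted from 10 mM DMSO stock into medium with 1% DMSO (also no-compound control). Parasites preincubated 20 min at room temperature with compound, 5×10^2/well added, spun ~300 g 5 min. Washed with warm PBS at 4 h, grown to 72 h. Triton X-100 lysis, chlorophenol red-β-D-galactopyranoside, A570. Triplicates; EC50 from variable-slope sigmoidal fit.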

Data set [5] has as its system Toxoplasma gondii RH. The data set can be described thus: Selectivity ratio of IC50 for Toxoplasma gondii RH CDPK1 G128A mutant to Toxoplasma gondii RH full length CDPK1.
Data set [6] in a line: Inhibition of Toxoplasma gondii RH full length CDPK1 expressed in Escherichia coli BL21(DE3) using syntide-2 peptide as substrate after 20 mins by ELISA. It counts as cell-free. In a few lines:
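His-tagged recombinant CDPK1 purified by nickel affinity. Syntide-2-coated plates blocked with 3% BSA. Reaction run 20 min at 30°C in HEPES pH 7.5 with 10 mM MgCl₂, 2.5 mM CaCl₂, 0.1 mM EGTA and 1 mM DTT. Each enzyme used at its half-maximal-activity concentration with ATP at its own Km. Phosphopeptide detected by mAb MS-6E6/HRP-TMB at A450. Triplicates; IC50 from variable-slope sigmoidal fit.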
A general note: In an ELISA, binding on a coated surface is turned into a signal by an enzyme label.

Data set [7] deals with Toxoplasma gondii RH. The data set is described as follows: Selectivity ratio of IC50 for Toxoplasma gondii RH CDPK1 G128S mutant to Toxoplasma gondii RH full length CDPK1.
Data set [8] has as its system Toxoplasma gondii. The data set can be described thus: Antiparasitic activity against tachyzoites of Toxoplasma gondii RH type 1 infected in HFF cells incubated for 4 hrs followed by compound washout measured after 72 hrs by beta-galactoside reporter assay. It counts as functional, organism-based. The settings on record: RH type 1, HFF. In a few lines:
(§1)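 RH type I 2F clone expressing β-gal; compounds from 10 mM DMSO stocks diluted in medium with 1% DMSO. Parasites preincubated with compound 20 min at room temperature, then 5×10^2/well added to confluent HFF in DMEM/10% FBS and centrifuged. Washed with warm PBS after 4 or 24 h, grown to 72 h. Lysed in 1% Triton X-100; 1 mM chlorophenol red-β-D-galactopyranoside, A570.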
(In a reporter assay the amount or activity of a reporter protein is the signal.)

The subject of data set [9] is Toxoplasma gondii. The data set can be described thus: Ratio of growth inhibition of Toxoplasma gondii harboring wild type CDPK1 to growth inhibition of Toxoplasma gondii harboring CDPK1 G128M mutant. In kind it is functional.
The subject of data set [10] is Liver microsomes. The data set is described as follows: Half life in rat liver microsomes by LC-MS analysis. In kind it is ADME, Microsome.
For data set [11], the system named is Liver microsomes. The data set can be described thus: Intrinsic clearance in rat liver microsomes assessed per mg of protein after 10 to 60 mins by LC-MS analysis in presence of NADPH. It counts as ADME, Microsome. (Liver microsomes are vesicles of endoplasmic reticulum, rich in cytochrome P450 enzymes.)
In data set [12] the test system is Toxoplasma gondii. The data set can be described thus: Antiparasitic activity against tachyzoites of Toxoplasma gondii RH type 1 infected in HFF cells incubated for 24 hrs followed by compound washout measured after 72 hrs by beta-galactoside reporter assay. In kind it is functional, organism-based. Summed up: as §1

Consider `CC(C)(C)n1nc(Cc2cccc(Cl)c2)c2c(N)ncnc21`, for which the outcome in data set [1], in data set [2] and in data set [3] was Active. Further, the EC50 (usually the midpoint of the concentration-response curve) in [4] was determined as 30 nM.
In the case of `Cc1cccc(Cc2nn(C(C)(C)C)c3ncnc(N)c23)c1`, the result in data set [1], in data set [2] and in [3] was Active. Moreover, the Ratio IC50 amounted to 3 in data set [5] and 5.6 in data set [7]. The midpoint of inhibition in data set [6], the IC50, lay at 3.99 nM. Also, the 50% effective concentration (EC50) in [8] is 100 nM; in data set [4], 110 nM. In addition, the Ratio in [9] came out at 100.
`CC(C)(C)n1nc(Cc2cccc(Br)c2)c2c(N)ncnc21`: the midpoint of inhibition in [6], the IC50, lay at 9.64 nM. This molecule displayed a t1/2 in data set [10] of 3 min. The CLint in data set [11] is above 350 µL/min/mg. Also, the midpoint of the response in data set [4], the EC50, lay at 380 nM.
In the case of `CC(C)(C)c1ccc(-c2nn(C(C)(C)C)c3ncnc(N)c23)cc1`, half-maximal inhibition in data set [6] (IC50) required 1310 nM. In data set [4], this molecule came in with an EC50 of 3770 nM.
As to `CC(C)(C)n1nc(Cc2cccc(Cl)c2Cl)c2c(N)ncnc21`, in data set [6], inhibition was half-maximal at 3.38 nM (IC50). This molecule had an EC50 in [4] of 380 nM.
On to `CC(C)(C)n1nc(Cc2ccc(F)c(Cl)c2)c2c(N)ncnc21`, for which the IC50 – broadly, the concentration at which inhibition is half-maximal – in data set [6] came to 8.47 nM. In addition, the t1/2 in data set [10] worked out at 4 min. The CLint in data set [11] is above 350 µL/min/mg. In [4], this molecule had a concentration giving a half-maximal response (EC50) of 410 nM.
In turn, `CC(C)(C)n1nc(Cc2ccc3ccccc3c2)c2c(N)ncnc21` showed an IC50 in [6] of 35.4 nM. The molecule further had an EC50 in [4] of 1940 nM.
Take `CC(C)(C)n1nc(-c2cccc(Oc3ccccc3)c2)c2c(N)ncnc21`: the midpoint of inhibition in data set [6], the IC50, lay at 26.6 nM. The molecule further gave an EC50 in [4] of 1320 nM.
In data set [6], `CC(C)(C)n1nc(Cc2cc(Cl)ccc2F)c2c(N)ncnc21` came in with an IC50 of 12.5 nM. In addition, the t1/2 in data set [10] was found to be 5.5 min. In data set [11], the CLint was 250 µL/min/mg. This molecule returned an EC50 in data set [4] of 920 nM.
On to `CC(C)(C)n1nc(Cc2cccc(I)c2)c2c(N)ncnc21`, for which half-maximal inhibition in data set [6] (IC50) was put at 12.9 nM. Besides, the concentration giving a half-maximal response (EC50) in data set [4] turned out to be 1120 nM.
In data set [4], `CC(C)(C)n1nc(-c2cccc3ccccc23)c2c(N)ncnc21` registered an EC50 of 700 nM. This lies in the sub-micromolar range.
Molecule `CC(C)n1nc(C(F)c2cccc(Cl)c2Cl)c2c(N)ncnc21` (stereo not drawn) showed a concentration for half-maximal inhibition (IC50) in [6] of 13.6 nM. The same molecule displayed a t1/2 in data set [10] of 12.9 min. Moreover, in [11], the CLint was 107 µL/min/mg. In data set [4], the EC50 is 2630 nM.
Regarding `CC(C)n1nc(Cc2ccc(F)c(Cl)c2)c2c(N)ncnc21`, the half-inhibitory concentration (IC50) in data set [6] worked out at 13.1 nM. The molecule also came in with an EC50 in [4] of 560 nM.
`CC(C)(C)n1nc(Cc2cccc3ccccc23)c2c(N)ncnc21` returned a 50% effective concentration (EC50) in [4] of 1310 nM.
`CC(C)(C)n1nc(-c2cccc(OCc3ccccc3)c2)c2c(N)ncnc21` registered an IC50 in data set [6] of 374 nM. This molecule showed a concentration for a half-maximal effect (EC50) in [4] of 11600 nM.
Take `CC(C)(C)n1nc(Cc2cc(F)cc(F)c2)c2c(N)ncnc21`: the outcome in data set [2] and in data set [3] was Active. Besides, the EC50 in [4] was determined as 610 nM.
In data set [6], `CC(C)n1nc(Cc2cc(Cl)ccc2F)c2c(N)ncnc21` came in with an IC50 of 92.4 nM. The same molecule showed an EC50 in [4] of 6730 nM.
In data set [6], `CC(C)(C)n1nc(Cc2cc(F)cc(Cl)c2)c2c(N)ncnc21` displayed an IC50 of 13.2 nM. The concentration for a half-maximal effect (EC50) in data set [4] was 430 nM.
Consider `CCc1nc(N)nc(N)c1-c1ccc(Cl)cc1`, for which the outcome in data set [12] was Active.
In the case of `CC(C)n1nc(Cc2cccc(Cl)c2Cl)c2c(N)ncnc21`, the outcome in [1], in data set [2] and in data set [3] was Active. This molecule also displayed an IC50 in data set [6] of 2.38 nM. The molecule also showed a t1/2 in [10] of 7 min. In data set [11], the CLint worked out at 190 µL/min/mg. The Ratio in data set [9] is given as 100. The same molecule returned an EC50 in [4] of 250 nM.
Take `CC(C)(C)n1nc(-c2cccc(OCc3c(Cl)cccc3Cl)c2)c2c(N)ncnc21`: the IC50 in data set [6] is 2470 nM. In data set [4], the EC50 is 4530 nM.
In [6], `CC(C)(C)n1nc(-c2ccc3c(c2)OCO3)c2c(N)ncnc21` gave an IC50 of 13.8 nM. In data set [4], this molecule returned a 50% effective concentration (EC50) of 620 nM.
The molecule `CC(C)(C)n1nc(Cc2cccc(Cl)c2F)c2c(N)ncnc21` gave an IC50 in data set [6] of 7.37 nM. In data set [10], this molecule displayed a t1/2 of 2.5 min. Also, the CLint in data set [11] was above 350 µL/min/mg. The EC50 in [4] was found to be 360 nM.
`CC(C)n1nc(Cc2cc(F)cc(F)c2)c2c(N)ncnc21`: the IC50 in data set [6] is 50.9 nM. This molecule also returned an EC50 in [4] of 2070 nM.
As for `CC(C)n1nc(Cc2cccc(Cl)c2F)c2c(N)ncnc21`, the IC50 in [6] was 1.43 nM. In addition, the concentration for a half-maximal effect (EC50) in data set [4] is 1400 nM.
`CC(C)n1nc(Cc2cc(F)cc(Cl)c2)c2c(N)ncnc21`: the outcome in [1] was Active. In data set [6], inhibition was half-maximal at 4.59 nM (IC50). In addition, in [10], the t1/2 was found to be 2.4 min. Also, the CLint in data set [11] is above 350 µL/min/mg. Moreover, in data set [9], the Ratio is given as 100. The molecule further returned a concentration giving a half-maximal response (EC50) in data set [4] of 180 nM.
In [6], `CC(C)n1nc(C(O)c2cccc(Cl)c2Cl)c2c(N)ncnc21` (stereo not drawn) yielded a concentration for half-maximal inhibition (IC50) of 200 nM. The t1/2 in data set [10] was found to be 20.2 min. The CLint in data set [11] was found to be 68 µL/min/mg. For the same molecule, the EC50 in data set [4] worked out at 9460 nM.
